Compound activity deposited in PubChem by several laboratories.
A selection: hits, their analogues and other compounds. The true share with any hit is near 3.1%.
PP1 inh – PP1-alpha (human) inhibition in PP5 counter-screen | purified PP1alpha, OMFP fluorescence | 320,000 compounds, 0.9% hits | inhibition, % at 6.7 µM | P62136;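 active means inhibition above the mean inhibition of all tested compounds plus 3 SD, computed separately for each screening campaign, cut at about 15% in these data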
Target sequence (P62136 whole entry, looked up): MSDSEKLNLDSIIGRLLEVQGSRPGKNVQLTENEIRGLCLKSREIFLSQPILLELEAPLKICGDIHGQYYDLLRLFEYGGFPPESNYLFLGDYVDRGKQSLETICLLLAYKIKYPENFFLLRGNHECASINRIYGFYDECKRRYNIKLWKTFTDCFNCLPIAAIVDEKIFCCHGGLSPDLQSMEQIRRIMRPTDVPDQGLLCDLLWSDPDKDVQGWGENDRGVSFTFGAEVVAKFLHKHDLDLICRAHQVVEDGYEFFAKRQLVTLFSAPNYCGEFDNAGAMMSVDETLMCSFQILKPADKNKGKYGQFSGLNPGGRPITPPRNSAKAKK
Myeloid diff 2 – promotes myeloid progenitor differentiation; ER-HoxA9 myeloid progenitors, lysozyme-GFP differentiation, flow cytometry; calls only at 10 µM; 360,000 compounds, 1% hits; AID 624256;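 active means normalized GFP-positive differentiation at or above the plate's own cutoff, the solvent-only control mean plus 3 SD; inconclusive means no clear call, values can overlap the other calls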;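 further: cells exposed to compound for four days before flow analysis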
NadD inh – blocks S. aureus nicotinate mononucleotide adenylyltransferase; purified NadD enzyme, colorimetric absorbance read-out; AID 602399; inhibition, % at 20 µM; 360,000 compounds, 0.78% hits; in the data active means inhibition above about 26%
PP5 inh – blocks human protein phosphatase 5 activity. 320,000 compounds, 0.18% hits. purified PP5c, OMFP substrate fluorescence. inhibition, % at 6.7 µM;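 active means inhibition above the campaign's mean inhibition across all tested compounds plus 3 SD, cut at about 9.5% in these data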
HCV core dimer – HCV core protein dimerization inhibition; TR-FRET GST/Flag-core106 dimerization, 1536-well; 300,000 compounds, 0.33% hits; inhibition, % at 5 µM;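 active means inhibition above the mean of all tested compounds plus 3 SD, set per screening campaign, cut at about 45% in these data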
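test system = GST/Flag-tagged HCV core106 proteins | probe or stimulus = Eu donor and XL665 acceptor anti-tag antibodies | times = compound-protein-antibody incubation 4 h at 22.5 °C | signal = TR-FRET, excitation 340 nm, emission 617 and 671 nm | measure = percent inhibition of core106 dimerization signal | controls = wells lacking GST-core106 and wells with excess unlabelled core106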
Fh CTSL1 inh – cathepsin L1 inhibition, PFM18AAP counter-screen; inhibition, % at 5.96 µM; recombinant F. hepatica cathepsin L1, Z-Leu-Arg-MCA fluorescence; 300,000 compounds, 0.49% hits; AID 1906;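 active means inhibition above the mean of all tested compounds plus 3 SD, set per screening campaign, cut at about 17% in these data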
Myeloid diff CP1 – myeloid differentiation induction; shares compounds with Myeloid diff 2; ER-HoxA9 myeloid progenitors, GFP/Mac1 double-positive flow; calls only; 2,300 compounds, 2% hits; AID 651706;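 active means share of green or green-and-red cells above 9 and 9% in run 1 or 4 and 3% in run 2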
GFP autofluor – compound fluorescence in myeloid differentiation counter-screen; fluorescence response, % (concentration not given with the values); ER-HoxA9 myeloid progenitors, no estrogen, GFP autofluorescence flow cytometry; vehicle wells 0%, positive control 100%; shares compounds with Myeloid diff 2; 2,300 compounds, 7.4% hits;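 active means over 5% cells positive for green fluorescent reporter, or over 2% positive for both it and APC stain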
Each line names hits and unclear results; the compound was inactive in the other large screens (follow-up assays come after a bar, where shown).

O=C(CSc1nc2ccccc2n1CC(=O)N1CCCC1)NCc1ccc2c(c1)OCO2	none | Myeloid diff CP1 inactive | GFP autofluor inactive
CCC(C)C(N)C(=O)N1CCCC1C(=O)NC(C(=O)O)C(C)CC (stereo not drawn)	none (no result: PP1 inh, PP5 inh, HCV core dimer, Fh CTSL1 inh)
O=C(CSc1nc2ccccc2c(=O)n1-c1ccccc1)NCc1ccc2c(c1)OCO2	none
Cc1c(C(=O)NCc2ccc(F)cc2)sc(=O)n1Cc1ccc(Cl)c(Cl)c1	none (no result: PP1 inh, PP5 inh, HCV core dimer, Fh CTSL1 inh)
Cn1c(=O)cc(SCC(=O)NCc2ccco2)c2ccccc21	none
CCn1c(COc2ccccc2C)nnc1SCC(=O)Nc1cc(C)on1	Myeloid diff 2 active | Myeloid diff CP1 inactive | GFP autofluor inactive
CC1=CC(C)(C)N(C(=O)CNC2CCCCC2)c2cc(C)ccc21	Myeloid diff 2 active | Myeloid diff CP1 inactive | GFP autofluor inactive
CC1(C(=O)Nc2cccc(OC(F)(F)F)c2)Cc2c(-c3ccc4c(c3)OCO4)ccnc2O1 (stereo not drawn)	none (no result: PP1 inh, PP5 inh, HCV core dimer, Fh CTSL1 inh)
N/C(=N\OC(=O)C12CC3CC(CC(C3)C1)C2)c1ccccc1	none
Cc1ccc(NS(=O)(=O)c2cccc(C(=O)O)c2)c(C)c1	none
O=S(=O)(c1ccc(Br)cc1)N1CCC2(CC1)OCCO2	none
CN(Cc1ccccc1)C(=O)c1ccco1	none
CCOC(=O)c1ccccc1NC(=O)COC(=O)CCNS(=O)(=O)c1ccccc1	none
O=C(Nc1ccccc1N1CCOCC1)c1cccc2c(Br)cccc12	Myeloid diff 2 active | Myeloid diff CP1 inactive | GFP autofluor inactive
CCCn1c(SCC(=O)N2CCN(CC)CC2)nc2c1c(=O)n(C)c(=O)n2C	none
O=C(CCN1CCN(c2ccccc2)CC1)Nc1ccccc1F	none | Myeloid diff CP1 inactive | GFP autofluor inactive
Cc1cccc(NC(=S)NC(=O)c2cc(-c3ccccc3)nc3ccccc23)c1	none
COc1ccc(F)cc1S(=O)(=O)n1nnc2ccccc21	none | Myeloid diff CP1 inactive | GFP autofluor inactive
COc1ccc(-c2cc(-c3cc(OC)ccc3O)[nH]n2)cc1	none | Myeloid diff CP1 inactive | GFP autofluor inactive
Cc1cc(C)cc(NC(=O)COC(=O)CNC(=O)C2CCCCC2)c1	none (no result: HCV core dimer, Fh CTSL1 inh)
O=C(N/N=C/c1ccc([N+](=O)[O-])o1)c1cc2ccccc2o1	none | Myeloid diff CP1 inactive | GFP autofluor inactive
Cc1cccc(NC(=O)c2cc(NC(=O)c3ccco3)ccc2Cl)n1	none | Myeloid diff CP1 inactive | GFP autofluor inactive
COc1ccc(-c2ccc3nnc(SCC(N)=O)n3n2)cc1	none
O=C(NC1CC1)C1=C[C@@H](c2csc3ccccc23)C[C@@H](OCc2ccc(CO)cc2)O1	none
COc1ccc(C(C)=O)cc1COC(=O)c1ccc2c(c1)OCCO2	none (no result: HCV core dimer, Fh CTSL1 inh)
COC(=O)[C@]1(Cc2ccccc2)N[C@H](CN(C)S(=O)(=O)c2ccc(C(C)(C)C)cc2)[C@@H]2C(=O)N(C)C(=O)[C@@H]21	none (no result: PP1 inh, PP5 inh, HCV core dimer, Fh CTSL1 inh)
Cn1c(C(=O)N2CCCC(C(=O)NCc3cccs3)C2)cc2sccc21 (stereo not drawn)	Myeloid diff 2 active | Myeloid diff CP1 inactive | GFP autofluor inactive
Cc1cccc(C)c1NC(=O)C1(C)CN(S(C)(=O)=O)CC(=O)N1Cc1cccs1 (stereo not drawn)	none (no result: PP1 inh, NadD inh, PP5 inh, HCV core dimer, Fh CTSL1 inh)
O=C(N/N=C/c1ccncc1)c1ccccc1OCc1ccc(Br)cc1	none | Myeloid diff CP1 inactive | GFP autofluor inactive
CCOC(=O)CSc1nc(-c2ccccn2)ncc1OC	none
CC(=Nc1ccccc1C)C1=C(O)CSC1=O	Myeloid diff 2 active | Myeloid diff CP1 inactive | GFP autofluor inactive
Cc1ccc(Nc2nc(=O)c3cccnc3s2)c(Br)c1	Myeloid diff 2 active | Myeloid diff CP1 active | GFP autofluor inactive
Cc1cccc(C)c1-n1nnnc1S(=O)(=O)Cc1ccccc1Cl	none | Myeloid diff CP1 inactive | GFP autofluor inactive
CCOC(=O)C1CCN(C(=O)COC(=O)/C=C/c2ccc([N+](=O)[O-])cc2)CC1	none (no result: PP1 inh, PP5 inh, HCV core dimer, Fh CTSL1 inh) | Myeloid diff CP1 inactive | GFP autofluor inactive
COc1cc(/C=C/c2ccc3cccc(O)c3n2)cc(OC)c1OC	none (no result: Myeloid diff 2)
Cc1ccccc1OCc1nnc(SCCN2CCCC2)n1-c1ccccc1	Myeloid diff 2 active | Myeloid diff CP1 inactive | GFP autofluor inactive
Cc1c2ccccc2nc2c(F)c(NCCO)c(F)c(F)c12	Myeloid diff 2 active | Myeloid diff CP1 inactive | GFP autofluor 78
CC(C)C(NS(=O)(=O)c1ccc2c(c1)C(C)(C)C(=O)N2C)C(=O)NCc1ccccc1Cl (stereo not drawn)	none
Cc1nc(NC(=O)c2ccc(Br)s2)sc1C(=O)N(C)C	none | Myeloid diff CP1 inactive | GFP autofluor inactive
Cc1ccc(-n2cnc3c(=O)[nH]cnc32)cc1	none (no result: PP1 inh, PP5 inh, HCV core dimer, Fh CTSL1 inh)
Cc1cc(C(F)(F)F)nc(SCC(=O)c2cccc([N+](=O)[O-])c2)n1	none | Myeloid diff CP1 inactive | GFP autofluor inactive
O=C(Nc1cccc2ccccc12)/C(=C\c1cccc([N+](=O)[O-])c1)NC(=O)c1cccs1	Myeloid diff 2 active | Myeloid diff CP1 inactive | GFP autofluor inactive
COc1ccc([C@@H]2C[C@H]3[C@@H](CN2S(=O)(=O)c2ccccc2)C(=O)C[C@@H](c2ccccc2F)N3S(=O)(=O)c2ccc(C)cc2)cc1	none (no result: PP1 inh, PP5 inh, HCV core dimer, Fh CTSL1 inh)
CC(C)(C)c1ccc(C(=O)NNC(=O)CCC(=O)Nc2ccccc2)cc1	Myeloid diff 2 active | Myeloid diff CP1 inactive | GFP autofluor inactive
CC(=O)NN1C(=O)c2ccc3c4c(ccc(c24)C1=O)C(=O)N(NC(C)=O)C3=O	Myeloid diff 2 active | Myeloid diff CP1 inactive | GFP autofluor inactive
Cc1cccc(C)c1NC(=O)C1(C)CSCC(=O)N1CCc1ccc(O)cc1 (stereo not drawn)	none (no result: PP1 inh, NadD inh, PP5 inh, HCV core dimer, Fh CTSL1 inh)
CC1=CC(C)(C)N(C(=O)CCl)c2cc(C)ccc21	none | Myeloid diff CP1 inactive | GFP autofluor inactive
Clc1cc(Cl)cc(Nc2ccccc2CN(C/C=C/c2ccc3c(c2)OCO3)Cc2ccccc2)c1	none (no result: PP1 inh, PP5 inh, HCV core dimer, Fh CTSL1 inh) | Myeloid diff CP1 inactive | GFP autofluor inactive
COc1ccc(C(=O)Nc2ccc3c(c2)C(=O)c2ccccc2C3=O)cc1OC	none
